Calls of active or inactive are those of the source.
What was measured:
Bacillus subtilis [1] = experiment: Antibacterial activity against Bacillus subtilis BD54; format: functional
Streptococcus pneumoniae [2] = experiment: Antibacterial activity against penicillin-resistant Streptococcus pneumoniae 700670; format: functional
Method in brief: (§1)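 Streptococci tested by CLSI broth microdilution in Mueller-Hinton broth with 5% defibrinated horse blood, log-phase inoculum at 1 x 10^5 CFU/ml. Incubated 37°C with shaking, 16 to 20 h, in 5% humidified CO2. Compounds at 1% DMSO final. MIC is the lowest concentration without growth by OD600. Quadruplicate; highest MIC reported.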

Staphylococcus aureus [3] = experiment: Antibacterial activity against Staphylococcus aureus Smith 13709; format: functional
Method in brief: (§2)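 Broth microdilution per CLSI with modified incubation. Log-phase cultures in cation-adjusted Mueller-Hinton broth, seeded at 1 x 10^5 CFU/ml. Compounds from DMSO stocks, 1% DMSO final. Incubated 37°C, 16 to 20 h, shaken. Growth read as OD600. MIC is the lowest concentration with no apparent growth. Run in quadruplicate; highest value reported.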

Escherichia coli [4] = experiment: Antibacterial activity against Escherichia coli J53; format: functional
Enterococcus faecium [5] = experiment: Antibacterial activity against Enterococcus faecium 19434; format: functional; method in brief: as §2
Enterococcus faecalis [6] = experiment: Antibacterial activity against vancomycin-resistant Enterococcus faecalis 51575; format: functional; method in brief: as §2
Klebsiella pneumoniae = experiment: Antibacterial activity against Klebsiella pneumoniae 5657; format: functional
Pseudomonas aeruginosa = experiment: Antibacterial activity against Pseudomonas aeruginosa 27853; format: functional
Bacillus cereus [7] = experiment: Antibacterial activity against Bacillus cereus 6464; format: functional
Streptococcus pneumoniae [8] = experiment: Antibacterial activity against penicillin-resistant Streptococcus pneumoniae 700674; format: functional; method in brief: as §1
Bacillus thuringiensis [9] = experiment: Antibacterial activity against Bacillus thuringiensis 10792; format: functional
Bacillus cereus [10] = experiment: Antibacterial activity against Bacillus cereus 4342; format: functional
Staphylococcus aureus [11] = experiment: Antibacterial activity against HB-EMAU-resistant and ciprofloxacin-resistant Staphylococcus aureus Smith; format: functional; method in brief: as §2
Streptococcus pneumoniae [12] = experiment: Antibacterial activity against penicillin-resistant Streptococcus pneumoniae 700671; format: functional; method in brief: as §1
Staphylococcus aureus [13] = experiment: Antibacterial activity against methicillin-resistant Staphylococcus aureus 1123; format: functional; method in brief: as §2
[14] = Inhibition of calf thymus DNA polymerase alpha; set-up: species or system Bos taurus
Method in brief: (§3)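 Calf thymus pol alpha or human pol gamma, 0.025 to 0.06 U, added to compound dilutions in reaction mixture; 25 min at 37°C; stopped with ice-cold 10% TCA/10 mM pyrophosphate; precipitated [3H]DNA collected on filters and counted. Ki values for dGTP-competitive inhibitors obtained by truncated assay lacking dGTP.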

Staphylococcus aureus [15] = experiment: Antibacterial activity against mupirocin-resistant Staphylococcus aureus 777; format: functional; method in brief: as §2
[16] = Inhibition of Bacillus subtilis DNA polymerase 3E
Method in brief: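 Recombinant B. subtilis pol IIIE. Serial compound dilutions in DMSO; 30 mM Tris pH 7.5, 10 mM Mg acetate, 4 mM DTT, 20% glycerol, 25 µM each dATP/dCTP/dGTP, 10 µM [3H]dTTP, 0.4 mg/ml activated calf thymus DNA; 0.025 to 0.06 U enzyme, 10 min at 30°C. TCA-precipitated, filter-collected label counted by scintillation.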

Staphylococcus aureus [17] = experiment: Antibacterial activity against HB-EMAU-resistant Staphylococcus aureus Smith; format: functional; method in brief: as §2
Streptococcus pneumoniae [18] = experiment: Antibacterial activity against Streptococcus pneumoniae 49619; format: functional; method in brief: as §1
Streptococcus pneumoniae [19] = experiment: Antibacterial activity against penicillin-resistant Streptococcus pneumoniae 700673; format: functional; method in brief: as §1
Enterococcus faecalis [20] = experiment: Antibacterial activity against vancomycin-resistant Enterococcus faecalis 51299; format: functional; method in brief: as §2
[21] = system: Stenotrophomonas maltophilia; experiment: Antibacterial activity against Stenotrophomonas maltophilia 13637; format: functional
[22] = Inhibition of Bacillus subtilis gyrase
[23] = Therapeutic index, CC50 for MRC5 cells/MIC for Staphylococcus aureus Smith; format: cell-based; conditions: human
Staphylococcus aureus [24] = experiment: Antibacterial activity against mupirocin-sensitive Staphylococcus aureus 2529; format: functional
[25] = Inhibition of Bacillus subtilis topoisomerase 4
Bacillus thuringiensis [26] = experiment: Antibacterial activity against Bacillus thuringiensis 33679; format: functional
Enterococcus faecium [27] = experiment: Antibacterial activity against vancomycin-resistant Enterococcus faecium B42762; format: functional; method in brief: as §2
Staphylococcus aureus [28] = experiment: Antibacterial activity against Staphylococcus aureus 1081; format: functional; method in brief: as §2
Streptococcus pyogenes = experiment: Antibacterial activity against Streptococcus pyogenes 12344; format: functional
Staphylococcus aureus [29] = experiment: Antibacterial activity against methicillin-resistant Staphylococcus aureus 1132; format: functional; method in brief: as §2
Staphylococcus aureus [30] = experiment: Antibacterial activity against ciprofloxacin-resistant Staphylococcus aureus Smith; format: functional; method in brief: as §2
Staphylococcus aureus [31] = experiment: Antibacterial activity against Staphylococcus aureus 25923; format: functional; method in brief: as §2
[32] = Cytotoxicity against human MRC5 cells; format: cell-based
Method in brief: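 MRC-5 human diploid fibroblasts, 4 x 10^3 cells per well, exposed to compound from DMSO stock (final 1%) in minimal essential medium with 10% fetal calf serum for 72 h at 37°C beside a DMSO-only control.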

Enterococcus faecalis [33] = experiment: Antibacterial activity against Enterococcus faecalis 29212; format: functional; method in brief: as §2
Staphylococcus aureus [34] = experiment: Antibacterial activity against Staphylococcus aureus Smith in presence of 10% FCS; format: functional
Staphylococcus aureus [35] = experiment: Antibacterial activity against methicillin-resistant Staphylococcus aureus 1094; format: functional; method in brief: as §2
Enterococcus faecium [36] = experiment: Antibacterial activity against vancomycin-resistant Enterococcus faecium 1644; format: functional; method in brief: as §2
Enterococcus faecalis [37] = experiment: Antibacterial activity against vancomycin-resistant Enterococcus faecalis 700802; format: functional; method in brief: as §2
Streptococcus pneumoniae [38] = experiment: Antibacterial activity against penicillin-resistant Streptococcus pneumoniae 700677; format: functional; method in brief: as §1
Staphylococcus aureus [39] = experiment: Antibacterial activity against methicillin-resistant Staphylococcus aureus B42876; format: functional; method in brief: as §2
Bacillus subtilis [40] = experiment: Inhibition of DNA synthesis in Bacillus subtilis BD54; format: functional, organism-based
Method in brief: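 B. subtilis BD54 grown to log phase in C plus 50 medium; compound in DMSO added with [8-3H]adenine at time zero, at 5x or 1x MIC; samples over time. DNA = alkali-insensitive TCA-insoluble label; RNA = total TCA-insoluble minus DNA. Effect judged against diluent-control incorporation.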

Bacillus anthracis = experiment: Antibacterial activity against Bacillus anthracis Sterne; format: functional
[41] = biological target: T1, DNA polymerase subunit gamma-1 (Homo sapiens, UniProt P54098); experiment: Inhibition of human DNA polymerase gamma; method in brief: as §3
T1 sequence (P54098 whole entry): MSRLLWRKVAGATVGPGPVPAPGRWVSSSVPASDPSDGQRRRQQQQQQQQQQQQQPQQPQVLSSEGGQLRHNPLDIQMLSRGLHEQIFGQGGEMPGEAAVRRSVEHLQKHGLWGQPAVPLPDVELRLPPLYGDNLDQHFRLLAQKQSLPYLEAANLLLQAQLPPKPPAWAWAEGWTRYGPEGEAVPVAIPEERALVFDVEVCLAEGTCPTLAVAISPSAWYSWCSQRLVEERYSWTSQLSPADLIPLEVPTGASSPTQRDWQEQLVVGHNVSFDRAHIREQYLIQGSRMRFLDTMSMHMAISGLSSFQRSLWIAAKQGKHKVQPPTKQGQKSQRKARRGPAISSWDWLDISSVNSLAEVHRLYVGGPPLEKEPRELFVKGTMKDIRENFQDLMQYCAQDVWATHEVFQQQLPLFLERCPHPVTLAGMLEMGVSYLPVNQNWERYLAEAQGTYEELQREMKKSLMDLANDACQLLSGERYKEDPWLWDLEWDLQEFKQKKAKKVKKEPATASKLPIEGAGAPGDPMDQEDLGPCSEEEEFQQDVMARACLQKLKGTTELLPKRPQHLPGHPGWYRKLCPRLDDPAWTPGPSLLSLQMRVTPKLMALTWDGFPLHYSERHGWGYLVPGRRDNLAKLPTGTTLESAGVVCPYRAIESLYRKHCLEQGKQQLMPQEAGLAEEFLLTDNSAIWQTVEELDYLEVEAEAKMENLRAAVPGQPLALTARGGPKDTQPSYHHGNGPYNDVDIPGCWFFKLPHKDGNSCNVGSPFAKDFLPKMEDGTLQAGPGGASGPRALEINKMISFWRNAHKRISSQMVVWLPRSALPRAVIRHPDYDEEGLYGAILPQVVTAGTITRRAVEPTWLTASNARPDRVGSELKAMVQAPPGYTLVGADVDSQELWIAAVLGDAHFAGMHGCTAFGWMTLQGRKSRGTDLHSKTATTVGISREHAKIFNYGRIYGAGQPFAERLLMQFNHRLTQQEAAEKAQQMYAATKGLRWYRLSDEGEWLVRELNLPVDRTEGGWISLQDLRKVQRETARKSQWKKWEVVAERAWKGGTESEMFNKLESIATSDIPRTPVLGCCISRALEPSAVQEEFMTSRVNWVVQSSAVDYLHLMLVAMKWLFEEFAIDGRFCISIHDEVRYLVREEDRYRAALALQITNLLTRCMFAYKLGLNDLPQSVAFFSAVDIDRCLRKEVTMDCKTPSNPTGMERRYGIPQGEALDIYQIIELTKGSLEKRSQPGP

Enterococcus faecium [42] = experiment: Antibacterial activity against vancomycin and linezolid-resistant Enterococcus faecium F118; format: functional; method in brief: as §2
Escherichia coli [43] = experiment: Antibacterial activity against ciprofloxacin-resistant Escherichia coli XL1-Blue; format: functional; method in brief: as §2

CCc1cc(Nc2cc(=O)n(CCCCN3CCN(c4c(F)cc5c(=O)c(C(=O)O)cn(C6CC6)c5c4F)CC3C)c(=O)[nH]2)ccc1C (configuration not stated)
0.313 µg/mL: MIC (Staphylococcus aureus [3]) | MIC (Streptococcus pneumoniae [12]) | MIC (Streptococcus pneumoniae [19]) | MIC (Streptococcus pyogenes) | MIC (Streptococcus pneumoniae [38])
684 µM: Ki [41]
43.6 µM: IC50 [25]
0.625 µg/mL: MIC (Streptococcus pneumoniae [2]) | MIC (Streptococcus pneumoniae [8]) | MIC (Staphylococcus aureus [17]) | MIC (Streptococcus pneumoniae [18]) | MIC (Staphylococcus aureus [28]) | MIC (Staphylococcus aureus [29]) | MIC (Staphylococcus aureus [31]) | MIC (Staphylococcus aureus [34])
active: Activity (Bacillus subtilis [40])
> 482 µM: Ki [14] | Ki [16]
10 µg/mL: MIC [21]
5 µg/mL: MIC (Staphylococcus aureus [24])
20 µg/mL: MIC (Klebsiella pneumoniae) | MIC (Staphylococcus aureus [11])
2.5 µg/mL: MIC (Escherichia coli [4]) | MIC (Enterococcus faecium [5]) | MIC (Staphylococcus aureus [15]) | MIC (Staphylococcus aureus [39])
> 80 µg/mL: MIC (Pseudomonas aeruginosa) | CC50 [32]
0.156 µg/mL: MIC (Bacillus subtilis [1]) | MIC (Bacillus cereus [7]) | MIC (Bacillus thuringiensis [9]) | MIC (Bacillus cereus [10]) | MIC (Bacillus thuringiensis [26]) | MIC (Bacillus anthracis)
> 128: selectivity ratio [23]
1.25 µg/mL: MIC (Enterococcus faecalis [6]) | MIC (Staphylococcus aureus [13]) | MIC (Enterococcus faecalis [20]) | MIC (Enterococcus faecium [27]) | MIC (Staphylococcus aureus [30]) | MIC (Enterococcus faecalis [33]) | MIC (Staphylococcus aureus [35]) | MIC (Enterococcus faecium [36]) | MIC (Enterococcus faecalis [37]) | MIC (Enterococcus faecium [42]) | MIC (Escherichia coli [43])
31 µM: IC50 [22]
